According to ChEMBL document CHEMBL3351826, “Synthesis of pyrazolo[4,3-e][1,2,4]triazine sulfonamides, novel Sildenafil analogs with tyrosinase inhibitory activity” (Bioorg Med Chem, 2014):
In brackets after ≈: the same amount, converted by molar mass. Activity calls are given as the source filed them. The calls are words filed in the database; no cut-off is given here.

Experiments:
[1] = test system: Leptosphaeria sacchari; experiment: Inhibition of Leptosphaeria sacchari tyrosinase using L-DOPA as substrate at 0.1 mM incubated for 10 mins prior to substrate addition […] by spectrophotometry
[2] = test system: Leptosphaeria sacchari; experiment: Inhibition of Leptosphaeria sacchari tyrosinase using L-DOPA as substrate at 1 mM incubated for 10 mins prior to substrate addition […] by spectrophotometry
[3] = Inhibition of Leptosphaeria sacchari tyrosinase using L-DOPA as substrate incubated for 10 mins prior to substrate addition […] by spectrophotometry
[4] = organism: Oryctolagus cuniculus; experiment: Inhibition of rabbit platelet PDE5A using [3H]cGMP as substrate at 1 uM after 30 mins by scintillation proximity assay
Method in brief: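 PDE5A isolated from rabbit platelets; tritium scintillation proximity assay in 50 mM Tris-HCl pH 7.5 with 8.3 mM MgCl2 and 1.7 mM EGTA. Compounds tested at 1 µM from DMSO stock, final DMSO <1%. Enzyme limited to ≤15% substrate hydrolysis. Duplicates. % inhibition = [1 − (CPM sample − blank)/(CPM water control − blank)] × 100.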

[5] = test system: Leptosphaeria sacchari; experiment: Inhibition of Leptosphaeria sacchari tyrosinase using L-DOPA as substrate at 0.3 mg/ml incubated for 10 mins prior to substrate addition […] by spectrophotometry
[6] = test system: Leptosphaeria sacchari; experiment: Inhibition of Leptosphaeria sacchari tyrosinase using L-DOPA as substrate assessed as remaining activity at 0.3 mg/ml incubated for 10 mins prior to substrate addition […] by spectrophotometry

Row | SMILES | IC50 [3] [mg/mL] | inhibition [4] [%] | inhibition [5] [%] | Activity [6] [%] | inhibition [1] [%] | inhibition [2]
1 | c1nnc2[nH]ncc2n1 | – | – | – | – | 48 | Active
2 | CCOc1ccc(S(=O)(=O)NCCN2CCOCC2)cc1-c1nnc2c(n1)c(C)nn2C | 0.15 (≈ 325 µM) | 13.3 | 62.1 | 37.9 | – | –
3 | CCOc1ccc(S(=O)(=O)NCCO)cc1-c1nnc2c(n1)c(C)nn2C | 0.1 (≈ 255 µM) | – | 39.5 | 60.5 | – | –
4 | CCOc1ccc(S(=O)(=O)N2CCCNCC2)cc1-c1nnc2c(n1)c(C)nn2C | 0.1 (≈ 232 µM) | 0.6 | 62.1 | 33.5 | – | –
5 | CCOc1ccc(S(=O)(=O)N2CCCC2)cc1-c1nnc2c(n1)c(C)nn2C | 0.09 (≈ 224 µM) | 24.1 | 60.4 | 39.6 | – | –
6 | CCOc1ccc(S(=O)(=O)N2CCN(C)CC2)cc1-c1nnc2c(n1)c(C)nn2C | 0.11 (≈ 255 µM) | 6 | 58.8 | 41.2 | – | –
7 | CCCc1nn(C)c2c(=O)[nH]c(-c3cc(S(=O)(=O)N4CCN(C)CC4)ccc3OCC)nc12 | – | 98.9 | – | – | – | –
8 | CCOc1ccc(S(=O)(=O)N(CC)CC)cc1-c1nnc2c(n1)c(C)nn2C | 0.12 (≈ 297 µM) | 16.4 | 68.3 | 31.7 | – | –
9 | CCOc1ccc(S(=O)(=O)NCCN)cc1-c1nnc2c(n1)c(C)nn2C | 0.07 (≈ 179 µM) | 0 | 96.3 | 3.7 | – | –
10 | CCOc1ccc(S(=O)(=O)N2CCCN(S(=O)(=O)c3ccc(OCC)c(-c4nnc5c(n4)c(C)nn5C)c3)CC2)cc1-c1nnc2c(n1)c(C)nn2C | – | 26.7 | – | – | – | –

More lines, main results first:

Row | IC50 [3] [mg/mL] | inhibition [4] [%] | inhibition [5] [%] | Activity [6] [%] | SMILES | inhibition [1] [%] | inhibition [2]
11 | 0.15 (≈ 358 µM) | 0 | 51.4 | 48.6 | CCOc1ccc(S(=O)(=O)N2CCOCC2)cc1-c1nnc2c(n1)c(C)nn2C | – | –
12 | – | 11.4 | – | – | CCOc1ccc(S(=O)(=O)N2CCN(S(=O)(=O)c3ccc(OCC)c(-c4nnc5c(n4)c(C)nn5C)c3)CC2)cc1-c1nnc2c(n1)c(C)nn2C | – | –
13 | 0.12 (≈ 288 µM) | 29.5 | 59.8 | 40.2 | CCOc1ccc(S(=O)(=O)N2CCCCC2)cc1-c1nnc2c(n1)c(C)nn2C | – | –
14 | 0.14 (≈ 324 µM) | 0 | 54.8 | 45.2 | CCOc1ccc(S(=O)(=O)N2CCN(C)CC2)cc1-c1nnc2nn(C)c(C)c2n1 | – | –
15 | 0.08 (≈ 192 µM) | 26.5 | 70.5 | 29.5 | CCOc1ccc(S(=O)(=O)N2CCNCC2)cc1-c1nnc2c(n1)c(C)nn2C | – | –
16 | 0.9 (≈ 1250 µM) | 28.1 | 79.7 | 20.2 | CCOc1ccc(S(=O)(=O)NCCNS(=O)(=O)c2ccc(OCC)c(-c3nnc4c(n3)c(C)nn4C)c2)cc1-c1nnc2c(n1)c(C)nn2C | – | –
17 | 0.12 (≈ 261 µM) | 5.8 | 57.1 | 42.9 | CCCc1nn(C)c2nnc(-c3cc(S(=O)(=O)N4CCN(C)CC4)ccc3OCC)nc12 | – | –
